In brackets after ≈: the same amount, converted by molar mass.
Legend:
Format in all cases: functional
[1] = tested on: Staphylococcus epidermidis; experiment: Antibacterial activity against methicillin-sensitive Staphylococcus epidermidis ATCC 12228 assessed as reduction in bacterial growth incubated for 18 hrs by agar dilution method; conditions: ATCC 12228, 18 h
Method in brief: (§1)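 CLSI agar dilution MIC. Stocks at 1920 μg/ml in 0.2% DMSO, twofold diluted and mixed into agar plates to final 0.03–128 µg/mL. Inoculum set to 0.5 turbidity, diluted 10-fold and applied by multipoint inoculator within 30 min, about 10^4 CFU per spot. Plates incubated 35 ± 2°C for 18 h. MIC is the lowest concentration with no visible growth.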

Staphylococcus aureus [2] = experiment: Antibacterial activity against methicillin-sensitive Staphylococcus aureus ATCC 29213 assessed as reduction in bacterial growth incubated for 18 hrs by agar dilution method; conditions: ATCC 29213, 18 h; method in brief: as §1
Staphylococcus aureus [3] = experiment: Antibacterial activity against methicillin-resistant Staphylococcus aureus ATCC 33591 assessed as reduction in bacterial growth incubated for 18 hrs by agar dilution method; conditions: ATCC 33591, 18 h; method in brief: as §1
[4] = tested on: Staphylococcus epidermidis; experiment: Antibacterial activity against methicillin-resistant Staphylococcus epidermidis 16-5 assessed as reduction in bacterial growth incubated for 18 hrs by agar dilution method; conditions: 16-5, 18 h; method in brief: as §1

Row | Structure (SMILES) | MIC [1] | MIC (Staphylococcus aureus [2]) | MIC (Staphylococcus aureus [3]) | MIC [4]
1 | C=C[C@]1(C)C[C@@H](OC(=O)CS[C@@H]2CC[C@H](C(=O)OCC)C[C@H]2NS(=O)(=O)c2ccc(Br)cc2)[C@]2(C)[C@H](C)CC[C@]3(CCC(=O)[C@H]32)[C@@H](C)[C@@H]1O | 1 µg/mL (≈ 1.28 µM) | 1 µg/mL (≈ 1.28 µM) | 1 µg/mL (≈ 1.28 µM) | 1 µg/mL (≈ 1.28 µM)
2 | C=C[C@]1(C)C[C@@H](OC(=O)CS[C@@H]2CC[C@H](C(=O)O)C[C@H]2N)[C@]2(C)[C@H](C)CC[C@]3(CCC(=O)[C@H]32)[C@@H](C)[C@@H]1O | 2 µg/mL (≈ 3.73 µM) | 32 µg/mL (≈ 59.7 µM) | 32 µg/mL (≈ 59.7 µM) | 4 µg/mL (≈ 7.47 µM)
3 | C=C[C@]1(C)C[C@@H](OC(=O)CS[C@@H]2CC[C@H](C(=O)OCC)C[C@H]2NS(=O)(=O)c2ccc(NC(C)=O)cc2)[C@]2(C)[C@H](C)CC[C@]3(CCC(=O)[C@H]32)[C@@H](C)[C@@H]1O | 0.5 µg/mL (≈ 0.657 µM) | 0.5 µg/mL (≈ 0.657 µM) | 0.5 µg/mL (≈ 0.657 µM) | 0.5 µg/mL (≈ 0.657 µM)
4 | C=C[C@]1(C)C[C@@H](OC(=O)CS[C@@H]2CC[C@H](C(=O)OCC)C[C@H]2NS(=O)(=O)c2ccc(C(C)=O)cc2)[C@]2(C)[C@H](C)CC[C@]3(CCC(=O)[C@H]32)[C@@H](C)[C@@H]1O | 0.25 µg/mL (≈ 0.335 µM) | 0.25 µg/mL (≈ 0.335 µM) | 0.25 µg/mL (≈ 0.335 µM) | 0.25 µg/mL (≈ 0.335 µM)
5 | C=C[C@]1(C)C[C@@H](OC(=O)CS[C@@H]2CC[C@H](C(=O)OCC)C[C@H]2NS(=O)(=O)c2ccc(F)cc2)[C@]2(C)[C@H](C)CC[C@]3(CCC(=O)[C@H]32)[C@@H](C)[C@@H]1O | 0.5 µg/mL (≈ 0.693 µM) | 1 µg/mL (≈ 1.39 µM) | 1 µg/mL (≈ 1.39 µM) | 1 µg/mL (≈ 1.39 µM)
6 | C=C[C@]1(C)C[C@@H](OC(=O)CS[C@@H]2CC[C@H](C(=O)OCC)C[C@H]2N)[C@]2(C)[C@H](C)CC[C@]3(CCC(=O)[C@H]32)[C@@H](C)[C@@H]1O | 0.25 µg/mL (≈ 0.443 µM) | 1 µg/mL (≈ 1.77 µM) | 1 µg/mL (≈ 1.77 µM) | 0.25 µg/mL (≈ 0.443 µM)
7 | C=C[C@]1(C)C[C@@H](OC(=O)CS[C@@H]2CC[C@H](C(=O)OCC)C[C@H]2NS(=O)(=O)c2ccc(Cl)cc2)[C@]2(C)[C@H](C)CC[C@]3(CCC(=O)[C@H]32)[C@@H](C)[C@@H]1O | 0.5 µg/mL (≈ 0.677 µM) | 1 µg/mL (≈ 1.35 µM) | 0.5 µg/mL (≈ 0.677 µM) | 0.5 µg/mL (≈ 0.677 µM)
8 | C=C[C@]1(C)C[C@@H](OC(=O)CS[C@@H]2CC[C@H](C(=O)OCC)C[C@H]2NS(=O)(=O)c2ccc(OC)cc2)[C@]2(C)[C@H](C)CC[C@]3(CCC(=O)[C@H]32)[C@@H](C)[C@@H]1O | 0.25 µg/mL (≈ 0.341 µM) | 0.5 µg/mL (≈ 0.681 µM) | 0.25 µg/mL (≈ 0.341 µM) | 0.5 µg/mL (≈ 0.681 µM)
9 | C=C[C@]1(C)C[C@@H](OC(=O)CS[C@@H]2CC[C@H](C(=O)OCC)C[C@H]2NS(=O)(=O)c2ccc(C)cc2)[C@]2(C)[C@H](C)CC[C@]3(CCC(=O)[C@H]32)[C@@H](C)[C@@H]1O | 0.25 µg/mL (≈ 0.348 µM) | 1 µg/mL (≈ 1.39 µM) | 1 µg/mL (≈ 1.39 µM) | 0.5 µg/mL (≈ 0.696 µM)
10 | C=C[C@]1(C)C[C@@H](OC(=O)CS[C@@H]2CC[C@H](C(=O)OCC)C[C@H]2NS(=O)(=O)c2ccccc2)[C@]2(C)[C@H](C)CC[C@]3(CCC(=O)[C@H]32)[C@@H](C)[C@@H]1O | 0.5 µg/mL (≈ 0.71 µM) | 1 µg/mL (≈ 1.42 µM) | 0.5 µg/mL (≈ 0.71 µM) | 1 µg/mL (≈ 1.42 µM)
11 | C=C[C@]1(C)C[C@@H](OC(=O)CS[C@@H]2CC[C@H](C(=O)OCC)C[C@H]2NS(=O)(=O)c2ccc([N+](=O)[O-])cc2)[C@]2(C)[C@H](C)CC[C@]3(CCC(=O)[C@H]32)[C@@H](C)[C@@H]1O | 0.5 µg/mL (≈ 0.668 µM) | 1 µg/mL (≈ 1.34 µM) | 1 µg/mL (≈ 1.34 µM) | 0.5 µg/mL (≈ 0.668 µM)
12 | C=C[C@]1(C)C[C@@H](OC(=O)CS[C@@H]2CC[C@H](C(=O)OCC)C[C@H]2NS(=O)(=O)c2ccc(C#N)cc2)[C@]2(C)[C@H](C)CC[C@]3(CCC(=O)[C@H]32)[C@@H](C)[C@@H]1O | 0.25 µg/mL (≈ 0.343 µM) | 1 µg/mL (≈ 1.37 µM) | 1 µg/mL (≈ 1.37 µM) | 0.5 µg/mL (≈ 0.686 µM)
13 | C=C[C@]1(C)C[C@@H](OC(=O)CS[C@@H]2CC[C@@H](N)C[C@H]2O)[C@]2(C)[C@H](C)CC[C@]3(CCC(=O)[C@H]32)[C@@H](C)[C@@H]1O [LEFAMULIN] | ≤ 0.03 µg/mL | 0.25 µg/mL (≈ 0.492 µM) | 0.5 µg/mL (≈ 0.985 µM) | 0.25 µg/mL (≈ 0.492 µM)
